Experimental data reported in ChEMBL document CHEMBL2380254, “Optimization of tocotrienols as antiproliferative and antimigratory leads” (Eur J Med Chem, 2013).

Key:
SF-295 = experiment: Growth inhibition of human SF295 cells assessed as cell growth at 10 uM after 48 hrs by sulforhodamine B assay; format: functional; conditions: SF-295, 48 h, read-out: Activity
In short: (§1)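 Single-dose NCI-60 screen: adherent cells in RPMI 1640 with 5% FBS were exposed to 10 µM for 48 h at 37 °C after a 24 h preincubation. They were fixed in situ with cold TCA (10% final), stained with 0.4% SRB in 1% acetic acid, solubilized in 10 mM Tris base, and read at 515 nm. Percent growth was taken relative to time-zero and control plates.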

MDA-MB-231 [1] = experiment: Antiproliferative activity against human MDA-MB-231 cells by MTT assay; format: functional, cell-based
In short: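 Cells plated at 8 × 10^3/well (MDA-MB-231) or 10^4/well (MCF7) in 96-well plates. Compounds fed in media with 5% FBS (MDA-MB-231) or 1% FBS (MCF7). MTT read-out of viable cells.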

[2] = Growth inhibition of human Hs 578T cells assessed as cell growth at 10 uM after 48 hrs by sulforhodamine B assay; format: functional; conditions: read-out: Activity
In short: (§2)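 NCI-60 single-dose screen at 10 µM: cells in RPMI 1640 with 5% FBS, preincubated 24 h, then exposed 48 h at 37 °C. TCA fixation (16% final for suspension cells), SRB staining, absorbance 515 nm. Percent growth relative to time-zero and untreated control plates; negative values indicate cell kill.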

UACC-62 = experiment: Growth inhibition of human UACC62 cells after 48 hrs by sulforhodamine B assay; format: functional; conditions: UACC-62, 48 h
In short: (§3)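 NCI-60 five-dose screen. Cells were grown in RPMI 1640 with 5% FBS and 2 mM L-glutamine, plated at 5000–40,000 cells/well and incubated 24 h before dosing, with T0 plates TCA-fixed. DMSO stocks were diluted to doses of […] and exposed 48 h at 37 °C, 5% CO2. Cells were fixed with cold TCA (final 10%, 60 min, 4 °C), stained with 0.4% SRB in 1% acetic acid for 10 min, solubilized in 10 mM trizma base and read at 515 nm. GI50 is where 100×(T−T0)/(C−T0)=50.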

[3] = Growth inhibition of human HCC2998 cells after 48 hrs by sulforhodamine B assay; format: functional; conditions: HCC 2998, 48 h
In short: (§4)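 NCI-60 screen: cells in RPMI 1640 with 5% FBS and 2 mM glutamine, 5000–40,000 cells/well, preincubated 24 h. Five concentrations (10-fold dilutions; 100 to 0.001 µM) applied for 48 h at 37 °C. TCA fixation, SRB stain, absorbance at 515 nm. Time-zero plates included; GI50 where 100×(T−T0)/(C−T0)=50.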

Malme-3M = experiment: Growth inhibition of human MALME-3M cells after 48 hrs by sulforhodamine B assay; format: functional
In short: (§5)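 NCI-60 panel cells grown in RPMI 1640 with 5% FBS and 2 mM L-glutamine, seeded at 5000–40,000 cells/well and preincubated 24 h. Five 10-fold dilutions (0.001–100 µM) from DMSO stocks were added for 48 h at 37 °C. Adherent cells were fixed with cold TCA (10% final) for 60 min at 4 °C, stained with 0.4% SRB, and read at 515 nm. GI50 was set where 100×(T−T0)/(C−T0)=50.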

SF-539 [4] = experiment: Growth inhibition of human SF539 cells after 48 hrs by sulforhodamine B assay; format: functional; conditions: SF-539, 48 h; in short: as §5
PC-3 = experiment: Growth inhibition of human PC3 cells assessed as cell growth at 10 uM after 48 hrs by sulforhodamine B assay; format: functional; conditions: PC-3, 48 h, read-out: Activity; in short: as §1
A498 [5] = experiment: Growth inhibition of human A498 cells after 48 hrs by sulforhodamine B assay; format: functional; conditions: A498, 48 h; in short: as §4
HT-29 = experiment: Growth inhibition of human HT-29 cells after 48 hrs by sulforhodamine B assay; format: functional; conditions: HT-29, 48 h; in short: as §4
NCI-H226 = experiment: Growth inhibition of human NCI-H226 cells assessed as cell growth at 10 uM after 48 hrs by sulforhodamine B assay; format: functional; conditions: NCI-H226, 48 h, read-out: Activity; in short: as §1
SNB-75 = experiment: Growth inhibition of human SNB75 cells assessed as cell growth at 10 uM after 48 hrs by sulforhodamine B assay; format: functional; conditions: SNB-75, 48 h, read-out: Activity
In short: (§6)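 Single-dose NCI-60 test at 10 µM. Cells were grown in RPMI 1640 with 5% FBS and 2 mM L-glutamine, preincubated 24 h, with T0 plates TCA-fixed. Exposure was 48 h at 37 °C, 5% CO2. Cells were fixed with cold TCA (final 10%, 4 °C, 60 min), stained with SRB and read at 515 nm. Percent growth was taken relative to T0 and untreated control; negative values denote cell kill.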

MDA-MB-435 = experiment: Growth inhibition of human MDA-MB-435 cells assessed as cell growth at 10 uM after 48 hrs by sulforhodamine B assay; format: functional; conditions: MDA-MB-435, 48 h, read-out: Activity; in short: as §1
T47D = experiment: Growth inhibition of human T47D cells after 48 hrs by sulforhodamine B assay; format: functional; in short: as §3
U-251 = experiment: Growth inhibition of human U251 cells assessed as cell growth at 10 uM after 48 hrs by sulforhodamine B assay; format: functional; conditions: U-251, 48 h, read-out: Activity; in short: as §6
HOP-62 = experiment: Growth inhibition of human HOP62 cells after 48 hrs by sulforhodamine B assay; format: functional; conditions: HOP-62, 48 h; in short: as §4
SF-539 [6] = experiment: Growth inhibition of human SF539 cells assessed as cell growth at 10 uM after 48 hrs by sulforhodamine B assay; format: functional; conditions: SF-539, 48 h, read-out: Activity; in short: as §1
UACC-257 = experiment: Growth inhibition of human UACC257 cells after 48 hrs by sulforhodamine B assay; format: functional; conditions: UACC-257, 48 h; in short: as §3
A498 [7] = experiment: Growth inhibition of human A498 cells assessed as cell growth at 10 uM after 48 hrs by sulforhodamine B assay; format: functional; conditions: A498, 48 h, read-out: Activity; in short: as §2
SF-268 = experiment: Growth inhibition of human SF268 cells after 48 hrs by sulforhodamine B assay; format: functional; conditions: SF-268, 48 h; in short: as §5
MDA-MB-231 [8] = experiment: Growth inhibition of human MDA-MB-231 cells after 48 hrs by sulforhodamine B assay; format: functional; conditions: MDA-MB-231, 48 h; in short: as §5
MOLT-4 = experiment: Growth inhibition of human MOLT4 cells assessed as cell growth at 10 uM after 48 hrs by sulforhodamine B assay; format: functional; conditions: MOLT-4, 48 h, read-out: Activity
In short: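 Single 10 µM dose applied to suspension cells in RPMI 1640 with 5% FBS and 2 mM L-glutamine for 48 h at 37 °C. Settled cells were fixed with 80% TCA (16% final), stained with SRB, and read at 515 nm. Percent growth was calculated against time-zero and untreated control optical densities.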

CCRF-CEM = experiment: Growth inhibition of human CCRF-CEM cells after 48 hrs by sulforhodamine B assay; format: functional; in short: as §4
M14 = experiment: Growth inhibition of human M14 cells after 48 hrs by sulforhodamine B assay; format: functional; conditions: M14, 48 h; in short: as §4
ACHN = experiment: Growth inhibition of human ACHN cells after 48 hrs by sulforhodamine B assay; format: functional; in short: as §4

SMILES	growth at 10 µM (SF-295)	IC50 (MDA-MB-231 [1])	growth at 10 µM [2]	GI50 (UACC-62)	GI50 [3]	GI50 (Malme-3M)	GI50 (SF-539 [4])	growth at 10 µM (PC-3)	GI50 (A498 [5])	GI50 (HT-29)	growth at 10 µM (NCI-H226)	growth at 10 µM (SNB-75)	growth at 10 µM (MDA-MB-435)	GI50 (T47D)	growth at 10 µM (U-251)	GI50 (HOP-62)	growth at 10 µM (SF-539 [6])	GI50 (UACC-257)	growth at 10 µM (A498 [7])	GI50 (SF-268)	other results
CC(C)=CCC/C(C)=C/CC/C(C)=C/CC[C@]1(C)CCc2c3c(cc(C)c2O1)OCN(CCc1ccc(O)cc1)C3	102%	> 5 µM	-6.12%	6.01 µM	1.71 µM	7.06 µM	6.41 µM	61.1%	6.21 µM	3.53 µM	88.7%	44.4%	-53.1%	6.06 µM	-32%	5.66 µM	94.1%	7.33 µM	100%	6.17 µM	GI50 (MDA-MB-231 [8]): 4.65 µM; growth at 10 µM (MOLT-4): -3.07%; GI50 (CCRF-CEM): 1.75 µM; GI50 (M14): 6.66 µM; GI50 (ACHN): 5.94 µM
CC(C)=CCC/C(C)=C/CC/C(C)=C/CC[C@]1(C)CCc2c3c(cc(C)c2O1)OCN(CCCCCCO)C3	-74.7%	> 5 µM	29.8%	4.85 µM	0.663 µM	6.25 µM	2.37 µM	-31.4%	4.88 µM	0.72 µM	92.5%	-1.37%	-48.1%	1.76 µM	-91.9%	0.877 µM	28.3%	0.62 µM	121%	1.18 µM	GI50 (MDA-MB-231 [8]): 0.782 µM; growth at 10 µM (MOLT-4): -42.9%; GI50 (CCRF-CEM): 0.866 µM; GI50 (M14): 0.979 µM; GI50 (ACHN): 2.29 µM
CC(C)=CCC/C(C)=C/CC/C(C)=C/CC[C@]1(C)CCc2c3c(c(C)c(C)c2O1)OCN(CCCCCCO)C3	61.7%	> 10 µM	90.4%	2.67 µM	2.62 µM	2.78 µM	3.15 µM	51%	2.59 µM	3.04 µM	97.3%	62.8%	22.1%	2.84 µM	-75.2%	2.7 µM	66.1%	3.45 µM	111%	2.81 µM	GI50 (MDA-MB-231 [8]): 2.75 µM; growth at 10 µM (MOLT-4): -18.4%; GI50 (CCRF-CEM): 2.73 µM; GI50 (M14): 3.11 µM; GI50 (ACHN): 2.75 µM
CC(C)=CCC/C(C)=C/CC/C(C)=C/CC[C@]1(C)CCc2c3c(cc(C)c2O1)OCN(CCCCCO)C3	103%	9 µM	36.6%	5.87 µM	2.53 µM	6.9 µM	6.26 µM	63.7%	5.76 µM	3.74 µM	98.4%	74.8%	44.7%	6.17 µM	-19.9%	5.9 µM	95%	6.97 µM	89.7%	7.13 µM	GI50 (MDA-MB-231 [8]): 5.87 µM; growth at 10 µM (MOLT-4): -1.68%; GI50 (CCRF-CEM): 7.83 µM; GI50 (M14): 6.63 µM; GI50 (ACHN): 5.74 µM
